Screening data deposited in PubChem by several laboratories.
PMI activator – activators of human PMI, primary screen, biochemical, fluorescence intensity, near-Km mannose 6-phosphate. purified human PMI, coupled resazurin fluorescence, 20 min; active compounds read high; 1 = vehicle control, 0 substrate-free wells. activation factor at 20 µM. Mannose-6-phosphate isomerase (Homo sapiens), P34949. 0.005% of 190,000 active;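 active = activation factor of 2 or more at 20 µM, relative to plate controls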
ROMK primary – ROMK potassium channel modulators, primary screen, cell-based, thallium flux, MLSMR library | ATP-sensitive inward rectifier potassium channel 1 (Homo sapiens), P48048 | Tet-inducible ROMK, thallium flux fluorescence; actives lie on both sides | B-score at 10 µM | 2% of 130,000 active;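 active = signal ratio slope over the read window, or its plate-corrected B-score, at least 3 SD from the plate mean, either direction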;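 also: B-score of the F/F0 ratio slope over 7 to 12 s after thallium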
Target sequence (P48048 whole entry, looked up): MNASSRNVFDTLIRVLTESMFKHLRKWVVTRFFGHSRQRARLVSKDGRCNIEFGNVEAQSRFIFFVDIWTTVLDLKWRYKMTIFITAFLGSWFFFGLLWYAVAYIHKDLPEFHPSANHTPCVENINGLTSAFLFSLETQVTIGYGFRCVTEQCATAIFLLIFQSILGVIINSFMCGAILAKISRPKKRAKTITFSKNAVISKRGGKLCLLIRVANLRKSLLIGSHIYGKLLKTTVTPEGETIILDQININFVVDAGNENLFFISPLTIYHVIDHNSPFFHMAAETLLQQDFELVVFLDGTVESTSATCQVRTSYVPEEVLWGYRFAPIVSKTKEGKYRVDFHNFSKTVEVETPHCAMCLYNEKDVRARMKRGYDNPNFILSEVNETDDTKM
KCC2 mod – KCC2 cotransporter modulators, thallium flux, primary screen, cell-based, HEK293 KCC2, FluoZin-2 fluorescence, MLSMR; KCC2 cells, thallium flux FluoZin-2 fluorescence; B-score of Tl+ flux slope (higher = more flux/activation; lower = inhibition) at 10 µM; 2.2% of 190,000 active;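 active = thallium flux slope and its plate-corrected score both differing from the plate sample mean at a set confidence after two filtering rounds, in either direction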;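 also: slope of fluorescence scaled to starting intensity during 10 to 20 s after thallium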
ABCB1 inh – ABCB1 efflux pump inhibitors, primary screen, cell-based, multiplex, flow cytometry, ABCG2 counter-screen. 0.067% of 190,000 active. CCRF-Adr cells, JC-1 efflux. AID 1326, 2008. ATP-dependent translocase ABCB1 (Homo sapiens), P08183. inhibition, % at 6.6 µM; in the data active = inhibition above about 40%;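 also: 0% = vehicle and 100% = reference inhibitor; higher value means more JC-1 retained so stronger ABCB1 efflux block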
PMI act satM6P – human PMI activators, high substrate, primary screen, biochemical, fluorescence intensity, near-saturating mannose 6-phosphate; Mannose-6-phosphate isomerase (Homo sapiens), P34949; coupled PMI enzyme assay, resazurin fluorescence, 20 min; active compounds read high; 1 = untreated enzyme, 0 = substrate-free blank; activation factor at 20 µM; 0.34% of 190,000 active; AID 1216, 2008;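 active = activation factor of 2 or more at 20 µM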
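Technique: Diaphorase-driven resazurin-to-resorufin fluorescence, excitation 544, emission 590 nm | Assay system: Human PMI in coupled enzyme assay | Times: Enzyme reaction with compound 20 min at room temperature | Medium: HEPES-buffered pH 7.4 with magnesium and detergent | Reagent: Mannose-6-phosphate 1.0 mM (near-saturating) plus 0.22 mM NADP+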
ABCG2 block – ABCG2 efflux pump inhibitors, primary screen, multiplex with ABCB1, IgMXP3 cells, flow cytometry; AID 1325, 2008; JC-1 efflux; inhibition, % at 6.6 µM; 0.1% of 190,000 active;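 active = inhibition above 80%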;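 also: 0% = DMSO and 100% = nicardipine control wells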
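test system = two drug-resistant human cell lines, ABCG2 and ABCB1 | amount = 3 million cells/mL final, two lines in 1:1 ratio | reagent = JC-1 transporter substrate | doses = one concentration, 6.6 µM final | incubation = 10 min at 25 °C | signal = flow cytometric JC-1 green MFI at 530 nm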
* = called active by the depositor; . = no result shown. An excerpt weighted towards active compounds, which were near 3.3% of everything screened.

SMILES	PMI activator	ROMK primary	KCC2 mod	ABCB1 inh	PMI act satM6P	ABCG2 block
CC(C)C1Nc2ccc(C(=O)O)cc2C2C=CCC21 (centres undefined)	1.3	1.2	2.4	-1	1.1	-1
Cc1c(/C=C(\CC(=O)O)c2nc3ccccc3s2)cc(C#N)n1C	.	.	-1.4	.	.	.
Cc1cc(C(F)F)n2nc(C(=O)Nc3sc4c(c3C#N)CCC4)nc2n1	1	0.7	0.025	-4	1	-16
CC(=O)c1cccc(NC(=O)C(C)N(C)CC(=O)Nc2ccc(Cl)cc2)c1 (centres undefined)	.	.	-1.8	.	.	.
CCCCCCCSc1nnc(-c2ccccc2N)c(=O)[nH]1	1	-2	-3.1	0	0.9	1
O=C(NN=C(Cc1ccccc1)Cc1ccccc1)c1ccc(F)cc1	1	-1.3	7.7*	0	1	-1
COc1ccc(/C(=N\Nc2ccccc2C(=O)O)c2ccccc2)cc1	1.6	-0.1	-2.9	-1	2.2*	-3
CC1(C)Cc2c(sc3[nH]c(=S)n(Cc4ccco4)c(=O)c23)CO1	0.9	1	9*	2	1	-6
CCOC(=O)Cc1csc(NC(=O)CC(C)(C)CC(=O)O)n1	.	.	-0.049	.	.	.
CCCCN(CC)S(=O)(=O)c1ccc(C(=O)Nc2nnc(-c3ccccc3Cl)o2)cc1	1.1	.	.	0	1.2	-1
COC(=O)c1cccc(Cn2c(Cl)c(/C=N/Nc3ccccc3C)sc2=O)c1	1.5	0.052	0.062	-1	2.5*	-5
S=c1[nH]nc(C(c2ccccc2)C2CCCCC2)o1 (centres undefined)	.	1.3	0.053	.	.	.
O=S(=O)(Nc1ccc(Cl)cc1)c1ccc2c(c1)CCO2	.	0.15	-1.4	.	.	.
Nc1cc(C(=O)N/N=C/c2cccc([N+](=O)[O-])c2)n[nH]c1=O	.	.	-0.18	.	.	.
COCCCn1c(=O)c2ccccc2c2ccccc2c1=O	1.1	-0.05	.	1	1.1	5
NC(=O)N1CCC2(CC1)NC(=O)N(c1ccccc1)N2	1.6	-0.81	.	0	2.5*	0
Nc1cc(S(=O)(=O)N2CCCCC2)ccc1Oc1ccccc1	0.8	-0.82	0.064	0	0.8	8
O=C1CC(NNc2ccccc2)C(=O)N1c1ccc(N2CCCCC2)cc1 (centres undefined)	1.8	0.0091	0.36	0	2.7*	9
Cn1cc(CN2CCCC(C(=O)c3nccn3C)C2)c(-c2cccc(Cl)c2)n1 (centres undefined)	0.9	-0.17	0.63	2	1	1
Cc1ccccc1NC1=NC(=S)N(c2ccccc2)C12CCOC(C)(C)C2 (centres undefined)	0.9	.	26*	1	1	1
COc1ccc2oc(=O)c(/C(C)=N/Nc3nc(-c4cc(C)ccc4C)cs3)cc2c1	1.6	-0.39	-0.11	0	2.3*	0
CC1=NN(c2ccc(S(=O)(=O)O)cc2Cl)C(=O)C1	1.4	0.36	-0.56	-1	2*	-2
O=C(Cn1nnc2ccccc21)OCC(=O)c1ccccc1	1.2	0.27	3.2*	0	1.2	-1
CC(C)n1c(O)c(N=Nc2ccc(Cl)nn2)c2ccccc21	0.9	.	11*	2	0.9	5
COc1cc(/C=N/NC(=O)Cn2ccc(C(F)(F)F)n2)cc(OC)c1OC	1	-0.007	-0.0032	0	1	2
SMILES	PMI activator	ROMK primary	KCC2 mod	ABCB1 inh	PMI act satM6P	ABCG2 block
O=C(NC(=S)Nc1nc2c(s1)CCCC2)c1ccc(C(=O)c2ccccc2)cc1	0.9	.	23*	0	0.9	-10
CCOC(=O)C1=NN(C(=O)c2ccc(C)cc2)C(O)(c2ccc(Cl)cc2)C1 (centres undefined)	1.1	2.8*	121*	0	1.1	0
Cc1onc(-c2ccccc2)c1C(=O)NC(=S)Nc1sc2c(c1C#N)CCCC2	0.8	.	23*	0	0.9	1
Cc1cccc(C)c1NC(=S)N(CCCN1CCOCC1)Cc1cccnc1	1.1	-0.26	0.49	0	0.9	2
COC(=O)/C=C1\S/C(=N/NC(=O)c2ccccc2)NC1=O	0.7	0.45	1.1	0	0.7	2
CCOc1ccccc1C1CC(=O)NC2=C1C(=O)CCC2 (centres undefined)	1	4.7*	.	0	1	26
CC(=O)Nc1ccccc1C(=O)C(=O)Nc1ccc(C(=O)N2CCOCC2)cc1	1.3	-0.24	1.2	1	1.3	4
CC(CN(C)Cc1ccccc1)OC(=O)c1cccc(F)c1 (centres undefined)	1.6	.	0.016	1	2.4*	5
O=[N+]([O-])c1cccc(C=Nc2cc3c(cc2Br)OCCO3)c1	1	.	1.5	1	1	25
CC(C)CNC(=S)NC(=O)c1ccc(F)cc1	1	-0.6	18*	0	1	1
O=c1oc2c(-c3cccc(F)c3)cc(O)cc2s1	1.1	-0.097	-1.2	-1	1	-1
CC1=CC(C)(C)N(S(=O)(=O)c2ccc(F)cc2)c2ccccc21	0.9	1.6	-2.1	1	0.9	3
COc1ccc(Nc2nc(N3CCCCC3)c3ccccc3n2)cc1	0.9	.	.	2	0.9	4
Oc1c(Cl)cc(Cl)cc1Sc1cc(Cl)cc(Cl)c1O	1.1	.	37*	0	1.2	-1
CCC(C)(C)C1CCC(=NNc2nc3ccccc3[nH]2)CC1 (centres undefined)	1.7	-1	.	0	2*	1
CC(C)c1ccc(S(=O)(=O)/N=C2/C=C(Sc3ncn[nH]3)C(=O)c3ccccc32)cc1	0	-2.6*	1.7	1	0.2	3
O=C(NNc1ccc(O)cc1)c1ccc(Br)cc1	1.5	0.73	0.32	0	2.2*	3
O=C(CCSc1nc(-c2ccco2)cc(C(F)(F)F)n1)NCCc1ccccc1	0.9	.	-3.1*	0	1	1
O=S(=O)(Nc1ccc2c(c1)nc1n2CCN(Cc2ccccc2)C1)c1ccc(Cl)cc1	1.6	.	-1.3	0	2.2*	34
CN(C)c1nc(C(=O)O)nc(N2CCOCC2)n1	.	.	0.23	.	.	.
